These results are taken from ChEMBL document CHEMBL1155982 (Bioorg Med Chem Lett, 2009).

pIC50: −log10 of the molar value. Some results are limits rather than exact numbers.

A short description of test [1]: Intrinsic cytotoxicity against human MES-SA/Dx5 cells. The class given is functional. Put shortly:
(§1)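 MES-SA/DX5 (P-gp-overexpressing human sarcoma) cells seeded at 1.2 × 10⁴ cells/well and incubated 24 h at 37 °C. They were then exposed for 60 h to varying concentrations of test compound, with or without 100 nM Taxol. Survival was read by Cell Counting Kit-8, and GI₅₀/EC₅₀ were taken from the concentration series.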

Test [2] is described as follows: Cytotoxicity against human MES-SA/Dx5 cells. The class given is functional, cell-based. The method, boiled down:
as §1

Another test deals with Cytochrome P450 3A4 (Homo sapiens, UniProt P08684). The test is described as follows: Inhibition of human CYP3A4. The class given is ADME.
Chain of Cytochrome P450 3A4 (P08684 whole entry): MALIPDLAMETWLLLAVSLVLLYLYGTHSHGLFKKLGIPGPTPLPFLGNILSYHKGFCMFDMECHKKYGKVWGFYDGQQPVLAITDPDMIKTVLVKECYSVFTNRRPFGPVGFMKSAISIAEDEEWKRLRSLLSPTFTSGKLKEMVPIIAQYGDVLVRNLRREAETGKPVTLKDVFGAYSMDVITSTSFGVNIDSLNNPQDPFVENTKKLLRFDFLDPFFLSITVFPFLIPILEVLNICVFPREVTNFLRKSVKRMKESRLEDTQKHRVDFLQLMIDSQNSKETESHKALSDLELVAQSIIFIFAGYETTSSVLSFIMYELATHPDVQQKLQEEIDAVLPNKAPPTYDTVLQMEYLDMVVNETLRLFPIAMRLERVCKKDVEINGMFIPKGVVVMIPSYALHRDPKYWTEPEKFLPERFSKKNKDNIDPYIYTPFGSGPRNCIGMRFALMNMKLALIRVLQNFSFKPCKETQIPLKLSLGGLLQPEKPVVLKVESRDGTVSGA

For the compound `CC(=O)O[C@H]1C(=O)[C@@]2(C)[C@H]([C@H](OC(=O)c3ccccc3)[C@]3(O)C[C@H](OC(=O)[C@H](O)[C@@H](NC(=O)c4ccccc4)c4ccccc4)C(C)=C1C3(C)C)[C@]1(OC(C)=O)CO[C@@H]1C[C@@H]2O` [PACLITAXEL], the GI50 in test [1] came out at 7.54 µM. Further, the pIC50 in test [2] is 5.12.
`COC(=O)c1ccc(NC(=O)COc2ccc(C34CC5CC(CC(C(=O)N6CCc7cc(OC)c(OC)cc7C6)(C5)C3)C4)cc2)cc1` displayed a GI50 in test [1] of 14.3 µM.
Still for that read-out and setting: the figure for `COc1cc2c(cc1OC)CN(C(=O)C13CC4CC(C1)CC(c1ccc(OCC(=O)Nc5cccc(C(=O)NCc6ccco6)c5)cc1)(C4)C3)CC2` is greater than 20 µM; for `COC(=O)c1cccc(NC(=O)COc2ccc(C34CC5CC(CC(C(=O)N6CCc7cc(OC)c(OC)cc7C6)(C5)C3)C4)cc2)c1` it is greater than 20 µM.
Same read-out and setting: the same measure for `COc1cc2c(cc1OC)CN(C(=O)C13CC4CC(C1)CC(c1ccc(OCC(=O)Nc5cccc6cccnc56)cc1)(C4)C3)CC2`: greater than 20 µM; for `COc1cc2c(cc1OC)CN(C(=O)C13CC4CC(C1)CC(c1ccc(OCC(=O)Nc5cccc(C(N)=O)c5)cc1)(C4)C3)CC2`: 16.3 µM.
On the same count and under the same terms, the figure for `COC(=O)c1cccc(NC(=O)COc2ccc(C34CC5CC(CC(C(=O)Nc6ccc(C(C)(C)C)cc6)(C5)C3)C4)cc2)c1` is greater than 20 µM; for `COC(=O)c1cccc(NC(=O)COc2ccc(C34CC5CC(CC(C(=O)OCc6ccccc6)(C5)C3)C4)cc2)c1` it is greater than 20 µM.
The compound `COC(=O)c1cccc(NC(=O)COc2ccc(C34CC5CC(CC(C(=O)N6CCN(Cc7ccc(C(F)(F)F)cc7)CC6)(C5)C3)C4)cc2)c1` gave a pIC50 against Cytochrome P450 3A4 of 5.69. In test [1], this compound returned a GI50 greater than 20 µM.
On to `COc1ccc(CCN(C)CCCC(C#N)(c2ccc(OC)c(OC)c2)C(C)C)cc1OC` (stereo not given), for which, in test [1], the GI50 is greater than 20 µM.
On the same count and under the same terms, the same measure for `COC(=O)c1cccc(NC(=O)COc2ccc(C34CC5CC(CC(C(=O)N6CCN(Cc7ccc(F)cc7)CC6)(C5)C3)C4)cc2)c1`: greater than 20 µM.
For `COC(=O)c1cccc(NC(=O)COc2ccc(C34CC5CC(CC(C(=O)N6CCN(Cc7ccc(OC)cc7)CC6)(C5)C3)C4)cc2)c1`, the pIC50 against Cytochrome P450 3A4 is 6.05. Moreover, it took 14 µM to inhibit growth in test [1] by half (GI50).
Take `COC(=O)c1cccc(NC(=O)COc2ccc(C34CC5CC(CC(C(=O)N6CCN(Cc7cccc(OC)c7)CC6)(C5)C3)C4)cc2)c1`: at Cytochrome P450 3A4, the pIC50 was 6.09. The GI50 in test [1] is 13.2 µM.
Turning to `COC(=O)c1cccc(NC(=O)COc2ccc(C34CC5CC(CC(C(=O)NCCN(C)C)(C5)C3)C4)cc2)c1`, the GI50 in test [1] is greater than 20 µM.
At Cytochrome P450 3A4, `COc1cc2c(cc1OC)CN(C(=O)C13CC4CC(C1)CC(c1ccc(OCC(=O)Nc5cccc(C#N)c5)cc1)(C4)C3)CC2` showed a pIC50 of less than 5.30. In test [1], this compound gave a GI50 greater than 20 µM.
For `COC(=O)c1ccccc1NC(=O)COc1ccc(C23CC4CC(CC(C(=O)N5CCc6cc(OC)c(OC)cc6C5)(C4)C2)C3)cc1` the same measures were 5.42 and greater than 20 µM.
In the case of `COC(=O)c1cccc(NC(=O)COc2ccc(C34CC5CC(CC(C(=O)NCc6ccc(OC)c(OC)c6)(C5)C3)C4)cc2)c1`, the GI50 in test [1] is greater than 20 µM.
Still for that read-out and setting: the same measure for `COc1cc2c(cc1OC)CN(C(=O)C13CC4CC(C1)CC(c1ccc(OCC(=O)Nc5cccc(C(F)(F)F)c5)cc1)(C4)C3)CC2`: 12.1 µM; for `COC(=O)c1cccc(NC(=O)COc2ccc(C34CC5CC(CC(C(N)=O)(C5)C3)C4)cc2)c1`: 14.3 µM.

The term GI50 denotes the concentration giving 50% growth inhibition. Read a low GI50 as greater sensitivity of the cells. One may read the pIC50 as the negative decadic logarithm of the IC50, by convention in mol/L.
